Source: PMC2647857 (Journal of the American Chemical Society, 2009)
Like-named read-outs stand apart in the source and are kept apart here.

B1: NP1: recombinant wild-type nitrophorin 1 of Rhodnius prolixus, NO-carrying heme protein, with M0 present (protein, UniProt Q26239 24-207, looked up)
Nitrophorin-1: KCTKNALAQTGFNKDKYFNGDVWYVTDYLDLEPDDVPKRYCAALAAGTASGKLKEALYHYDPKTQDTFYDVSELQEESPGKYTANFKKVEKNGNVKVDVTSGNYYTFTVMYADDSSALIHTCLHKGNKDLGDLYAVLNRNKDTNAGDKVKGAVTAASLKFSDFISTKDNKCEYDNVSLKSLLTK
modifications: N-terminal Met0 retained
B2: NP4: recombinant wild-type nitrophorin 4 of Rhodnius prolixus, native A1 as first residue (protein, UniProt Q94734 22-205, looked up)
Nitrophorin-4: ACTKNAIAQTGFNKDKYFNGDVWYVTDYLDLEPDDVPKRYCAALAAGTASGKLKEALYHYDPKTQDTFYDVSELQVESLGKYTANFKKVDKNGNVKVAVTAGNYYTFTVMYADDSSALIHTCLHKGNKDLGDLYAVLNRNKDAAAGDKVKSAVSAATLEFSKFISTKENNCAYDNDSLKSLLTK
B3: NP4-D30A: site-directed mutant of NP4, D30 replaced by Ala (protein, UniProt Q94734 22-205, looked up, variant D30A)
Nitrophorin-4: ACTKNAIAQTGFNKDKYFNGDVWYVTDYLALEPDDVPKRYCAALAAGTASGKLKEALYHYDPKTQDTFYDVSELQVESLGKYTANFKKVDKNGNVKVAVTAGNYYTFTVMYADDSSALIHTCLHKGNKDLGDLYAVLNRNKDAAAGDKVKSAVSAATLEFSKFISTKENNCAYDNDSLKSLLTK
B4: NP4-E55Q: site-directed mutant of NP4, buried E55 replaced by Gln (protein, UniProt Q94734 22-205, looked up, variant E55Q)
Nitrophorin-4: ACTKNAIAQTGFNKDKYFNGDVWYVTDYLDLEPDDVPKRYCAALAAGTASGKLKQALYHYDPKTQDTFYDVSELQVESLGKYTANFKKVDKNGNVKVAVTAGNYYTFTVMYADDSSALIHTCLHKGNKDLGDLYAVLNRNKDAAAGDKVKSAVSAATLEFSKFISTKENNCAYDNDSLKSLLTK

How the values were obtained:
[1] = NO binding constant to Fe; design: species or system Rhodnius prolixus; settings: pH 7.5
[2] = Spectroelectrochemical midpoint potential of the NO complex; format: physicochemical, Rhodnius prolixus; settings: NO bound
Method in brief: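 Spectroelectrochemistry of ~0.05 mM E. coli-expressed protein in 0.1 M sodium phosphate or acetate at pH 5.5, 6.5 and 7.5, 27 ± 1 °C. SNAP supplied NO at a level fully complexing both oxidation states. Ag/AgCl reference ([…] mV vs SHE). Absorbance versus applied potential fit to Nernst equation; pH dependence and mutant−standard differences derived.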

[3] = NO bound, cited from earlier work
[4] = ligand-free, cited from earlier work
[5] = read-out: Kd for NO dissociation, Fe(III), cited from earlier work
[6] = Spectroelectrochemical midpoint potential, ligand-free; format: physicochemical, Rhodnius prolixus; settings: ligand-free
[7] = Imidazole binding constant to Fe; design: species or system Rhodnius prolixus; settings: pH 5.5

| Molecule | NO formation constant Kf, Fe(III) form ([1]; listed as M0-containing NP1) [M⁻¹] | Kd ([1]; read-out: NO dissociation constant Kd, Fe(III) form) [nM] | Em,NO ([2]; pH 6.5, 27 °C) [mV vs. SHE] | Em,NO ([3]; pH 5.5, 27 °C ref 15) [mV vs. SHE] | Em,NO ([3]; pH 7.5, 27 °C ref 15) [mV vs. SHE] | Em ([4]; pH 5.5, 27 °C ref 15) [mV vs. SHE] | Em ([4]; pH 7.5, 27 °C ref 15) [mV vs. SHE] | Em,NO ([2]; pH 7.5, 27 °C) [mV vs. SHE] | Kd ([5]; pH 5.5 ref 19) [nM] | Kd ([5]; pH 7.5 ref 19) [nM] | ΔpHΔ(Em,NO) = ΔEm,NO(pH7.5) − ΔEm,NO(pH5.5) [2] [mV] | ΔEm,NO = Em(mutant)−Em(standard) ([2]; pH 5.5) [mV] | Em,NO ([2]; pH 5.5, 27 °C) [mV vs. SHE] | ΔEm,NO = Em(mutant)−Em(standard) ([2]; pH 6.5) [mV] | ΔEm,NO = Em(mutant)−Em(standard) ([2]; pH 7.5) [mV] | ΔEm = Em(mutant)−Em(standard) ([6]; pH 5.5) [mV] | Em ([6]; pH 5.5, 27 °C) [mV vs. SHE] | ΔEm = Em(mutant)−Em(standard) ([6]; pH 7.5) [mV] | Em ([6]; pH 7.5, 27 °C) [mV vs. SHE] | increase of imidazole binding constant compared to wild-type [7] [log unit] |
| --- | --- | --- | --- | --- | --- | --- | --- | --- | --- | --- | --- | --- | --- | --- | --- | --- | --- | --- | --- | --- |
| B1 | 1e+06 | 1000 | 118±3 | 154±5 | 127±4 | −274±2 | −303±4 | – | – | – | – | – | – | – | – | – | – | – | – | – |
| B2 | – | – | 44±2 | 94±5 | – | −259±2 | −278±4 | 59±2 | 50 | 120 | – | – | – | – | – | – | – | – | – | – |
| B3 | – | – | 163±4 | – | – | – | – | – | – | – | 53±6 | 87±5 | 181±2 | 119±5 | 139±2 | 46±2 | −213±1 | 62±4 | −216±2 | – |
| B4 | – | – | 67±2 | – | – | – | – | 126±2 | – | – | 73±6 | −6±5 | 88±1 | 23±3 | 67±2 | 68±3 | −191±3 | 82±4 | −196±2 | 1 |
